Active and inactive are the calls of the source. The rule behind the calls is not given here.
Legend:
[1] = Retention time of the compound by HPLC analysis; assay type: physicochemical
Enterovirus A71 [2] = assay: Antiviral activity against EV71 infected in RD cells after 24 hrs by luciferase assay; assay type: functional, organism-based; details: Enterovirus A
[3] = Cytotoxicity against human RD cells after 24 hrs by WST-1 assay; assay type: cell-based
[4] = target: T1, Peptidyl-prolyl cis-trans isomerase A (Homo sapiens, UniProt P62937); assay: Inhibition of CypA (unknown origin) assessed as peptidyl-prolyl cis-trans isomerase activity at 10 uM using N-succinyl-Ala-Ala-Pro-Phe-p-nitroanilide as substrate by spectrophotometry
Target sequence in this assay (P62937 whole entry, looked up): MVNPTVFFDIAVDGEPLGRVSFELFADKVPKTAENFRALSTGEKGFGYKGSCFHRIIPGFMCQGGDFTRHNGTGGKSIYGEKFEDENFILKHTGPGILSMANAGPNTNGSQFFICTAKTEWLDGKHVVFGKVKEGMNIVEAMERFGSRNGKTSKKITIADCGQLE

Enterovirus A71 [5] = assay: Antiviral activity against EV71; assay type: functional, organism-based; details: Enterovirus A
[6] = target: T1, Peptidyl-prolyl cis-trans isomerase A; assay: Inhibition of CypA (unknown origin) assessed as peptidyl-prolyl cis-trans isomerase activity using N-succinyl-Ala-Ala-Pro-Phe-p-nitroanilide as substrate by spectrophotometry
Target sequence in this assay (P62937 whole entry): as the sequence (P62937 whole entry, looked up) above

[7] = Cytotoxicity against ICR mouse T spleen cells assessed as inhibition of cell proliferation after 72 hrs by MTT assay; assay type: cell-based
Procedure, shortened: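 Proliferation of T and B spleen cells, each from one mouse, run as triplicate sets per assay. IC50 is the mean ± SD of three experiments.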

[8] = Cytotoxicity against ICR mouse B spleen cells assessed as inhibition of cell proliferation after 72 hrs by MTT assay; assay type: cell-based
Enterovirus A71 [9] = assay: Potency index, Ratio of EC50 for cyclosporin A to EC50 for compound for antiviral activity against EV71; assay type: functional
Enterovirus A71 [10] = assay: Antiviral activity against EV71 infected in RD cells assessed as decrease in viral protein1 level by western blot analysis; assay type: functional, organism-based
Procedure, shortened: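 EV71 VP1 protein detected by western blot in a dose series of 5, 1, 0.2 and 0.04 μM. NITD008 at 5 μM serves as positive control.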

Enterovirus A71 [11] = assay: Antiviral activity against EV71 infected in RD cells assessed as decrease in viral RNA level at 5 uM after qRT-PCR analysis; assay type: functional; details: Enterovirus A, read-out: INH
Procedure, shortened: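 Cells are infected with wild-type or S243P mutant EV71 and treated at 5 μM. Viral RNA is reported as a percentage of untreated control cells, with GAPDH mRNA as internal control. Each point is the average of three replicates.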

Enterovirus A71 [12] = assay: Antiviral activity against EV71 infected in RD cells at 0.31 to 5 uM after 24 hrs by luciferase assay in presence of NK-1.8K; assay type: functional
Enterovirus A71 [13] = assay: Antiviral activity against EV71 infected in RD cells at 0.31 to 5 uM after 24 hrs by luciferase assay in presence of NITD008; assay type: functional
Enterovirus A71 [14] = assay: Antiviral activity against EV71 infected in RD cells at 0.08 uM after 24 hrs by luciferase assay in presence of NK-1.8K; assay type: functional, organism-based
Enterovirus A71 [15] = assay: Antiviral activity against EV71 infected in RD cells at 0.08 uM after 24 hrs by luciferase assay in presence of NITD008; assay type: functional, organism-based

| Compound | Retention_time [1] [min] | EC50 (Enterovirus A71 [2]) [µM] | CC50 at 24 h [3] [µM] | inhibition [4] [%] | IC50 ([6]; read-out: IC50) [µM] | also measured |
| --- | --- | --- | --- | --- | --- | --- |
| O=C(NC(=O)c1c(O)cccc1O)NC1c2ccccc2-c2cc(C(F)(F)F)ccc21 (centres undefined) | 5.68 | > 10 | > 25 | 20.3 |  |  |
| CCOC(=O)/C=C/[C@H](C[C@@H]1CCNC1=O)NC(=O)[C@@H](CC(=O)[C@@H](NC(=O)c1cc(C)on1)C(C)C)Cc1ccc(F)cc1 |  |  |  |  |  | EC50 (Enterovirus A71 [5]): 0.014 µM |
| O=C(NC(=O)c1ccccc1F)NC1c2ccccc2-c2cc(F)ccc21 (centres undefined) | 6.15 | 2.11 | > 10 |  | 10.3 |  |
| O=C(NC(=O)c1c(O)cccc1O)NC1c2ccccc2-c2cc3ccccc3cc21 (centres undefined) | 5.07 | 1.92 | > 25 | 39.1 | 10 |  |
| O=C(NC(=O)c1c(O)cccc1O)NC1c2ccccc2-c2ccccc21 |  | 3.36 | > 20 |  |  | IC50 [7]: 33 µM; IC50 [8]: 51.9 µM |
| O=C(NC(=O)c1ccccc1F)NC1c2ccccc2-c2cc(Cl)ccc21 (centres undefined) | 6.6 | 3.34 | > 25 |  | 10.8 |  |
| O=C(NC(=O)c1ccccc1F)NC1c2ccccc2-c2ccccc21 |  | 1.07 | > 20 |  |  | IC50 [7]: > 100 µM; IC50 [8]: > 100 µM |
| O=C(NC(=O)c1c(O)cccc1O)NC1c2ccccc2-c2cccc(F)c21 (centres undefined) | 4.7 | 1.13 | > 25 |  | 0.94 |  |
| O=C(NC(=O)c1ccccc1F)NC1c2ccccc2C2CCCCC21 (racemic) | 9.04 | 5.25 | > 25 | 33.5 | 10 |  |
| O=C(NCc1ccccc1F)NC1c2ccccc2-c2ccccc21 | 5.57 | > 25 | > 25 | 17.8 | 10 |  |
| C/C=C/C[C@@H](C)[C@@H](O)[C@H]1C(=O)N[C@@H](CC)C(=O)N(C)CC(=O)N(C)[C@@H](CC(C)C)C(=O)N[C@@H](C(C)C)C(=O)N(C)[C@@H](CC(C)C)C(=O)N[C@@H](C)C(=O)N[C@H](C)C(=O)N(C)[C@@H](CC(C)C)C(=O)N(C)[C@@H](CC(C)C)C(=O)N(C)[C@@H](C(C)C)C(=O)N1C [CYCLOSPORINE] |  | 3.66 |  |  |  |  |
| O=C(NC(=O)c1c(O)cccc1O)NC1c2ccc(F)cc2-c2ccc(F)cc21 (centres undefined) | 4.94 | 1.08 | > 25 |  | 10.3 |  |
| O=C(NCc1c(O)cccc1O)NC1c2ccccc2-c2ccccc21 | 5.37 | > 10 | > 25 | 9.25 | 10 |  |
| O=C(NC(=O)c1ccc(O)cc1O)NC1c2ccccc2-c2ccccc21 | 5.44 | > 25 | > 25 | 21.4 | 10 |  |
| O=C(NC(=O)c1c(O)cccc1O)NC1c2ccccc2-c2cc(F)ccc21 (centres undefined) | 8.07 | 0.37 | > 25 |  | 2.76 | Ratio EC50 (Enterovirus A71 [9]): 9.9; inhibition (Enterovirus A71 [10]): Dose-dependent effect; inhibition at 5 µM (Enterovirus A71 [11]): 3%; %max (Enterovirus A71 [12]): 20%; %max (Enterovirus A71 [13]): 20%; Activity (Enterovirus A71 [14]): inactive; Activity (Enterovirus A71 [15]): inactive |
| O=C(NC(=O)c1c(F)cccc1F)NC1c2ccccc2-c2ccccc21 |  | 5.85 | > 20 |  |  |  |
| O=C(NC(=O)c1c(O)cccc1O)NC1c2ccccc2C2CCCCC21 (racemic) | 5.41 | 4.31 | > 25 | 27.6 | 10 |  |
| O=C(NC(=O)c1c(O)cccc1O)NC1c2ccccc2-c2cc(Cl)ccc21 (centres undefined) | 4.19 | 0.46 | > 25 |  | 1.22 |  |
| O=C(NC(=O)c1cc(F)ccc1O)NC1c2ccccc2-c2ccccc21 | 8.91 | 3.78 | > 25 | 27.7 | 10 |  |
| O=C(NC(=O)c1ccccc1F)NC1c2ccccc2-c2cccc(F)c21 (centres undefined) | 6.02 | 0.66 | > 25 |  | 10.4 |  |
| Cc1ccc2c(c1)-c1ccccc1C2NC(=O)NC(=O)c1ccccc1F (centres undefined) | 8.84 | 0.92 | > 10 | 28.7 | 10 |  |
| O=C(NC(=O)c1cc(O)cc(O)c1)NC1c2ccccc2-c2ccccc21 | 7.88 | > 25 | > 25 |  |  | IC50 [6]: Not Active |
| O=C(Cc1ccccc1F)NC(=O)NC1c2ccccc2-c2ccccc21 | 6.05 | > 10 | > 50 | 16.9 | 10 |  |
| Cc1ccc2c(c1)-c1ccccc1C2NC(=O)NC(=O)c1c(O)cccc1O (centres undefined) | 4.42 | 2.72 | > 25 |  | 11.6 |  |

— ChEMBL document CHEMBL3739281, “Identification, synthesis and pharmacological evaluation of novel anti-EV71 agents via cyclophilin A inhibition” (Bioorg Med Chem Lett, 2015)
